The structures appear in SMILES notation. Values after ≈ are worked out from the molar mass of the structure shown.

The first assay deals with T1, Enoyl-[acyl-carrier-protein] reductase [NADH] (Mycobacterium tuberculosis) (UniProt P9WGR1).
T1 sequence (whole entry): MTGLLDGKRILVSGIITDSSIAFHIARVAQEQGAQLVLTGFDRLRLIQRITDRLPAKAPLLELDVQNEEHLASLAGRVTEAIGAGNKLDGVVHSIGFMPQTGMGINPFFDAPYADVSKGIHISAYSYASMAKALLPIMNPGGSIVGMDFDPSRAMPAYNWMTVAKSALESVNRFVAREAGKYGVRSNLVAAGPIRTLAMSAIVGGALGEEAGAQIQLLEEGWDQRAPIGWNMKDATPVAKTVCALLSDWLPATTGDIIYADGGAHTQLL
The experiment in a line: Inhibition of Mycobacterium tuberculosis InhA expressed in Escherichia coli using trans-2-dodecenoyl-coenzyme-A as substrate at 5 uM. An outline of the steps:
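Recombinant M. tuberculosis wild-type InhA purified from E. coli. Reaction started by adding InhA (100 nM final) to DD-CoA (50 μM final), NADH (250 μM final) and inhibitor in 30 mM PIPES, 150 mM NaCl, pH 6.8. Percent inhibition taken from initial velocity against a no-inhibitor control. Run in triplicate.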
`O=C1CC(C2c3ccccc3-c3ccccc32)C(=O)N1c1cc(Cl)cc(Cl)c1` (stereo not given) returned an inhibition of 31%.

The test system of another assay is Mycobacterium tuberculosis. The experiment in a line: Antimicrobial activity against Mycobacterium tuberculosis H37Rv by two-fold serial dilution method. The class given is functional. Put shortly: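 Compounds dissolved in DMSO. Single colony grown in Middlebrook 7H9 with 0.05% Tween 80 and 10% OADC at 37 °C, no shaking, to ~10^8 CFU/mL (OD600 0.8–1.0). Diluted to ~10^7 CFU/mL; 1 μL streaked onto 7H11 agar (0.5% glycerol, 10% OADC) with two-fold serial compound dilutions. MIC is the lowest concentration inhibiting growth. Repeated three times.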
With `O=C(c1ccc2[nH]ccc2c1)N1CCN(C2c3ccccc3-c3ccccc32)CC1`, the MIC is above 40.7 µM.
`O=C(CC(C(=O)O)C1c2ccccc2-c2ccccc21)Nc1ccc(F)cc1` (stereo not given) displayed an MIC of 42.6 µM (≈ 16 µg/mL).
Same read-out and setting: for `O=C(CC(C(=O)O)C1c2ccccc2-c2ccccc21)NCCc1c[nH]c2ccccc12` (stereo not given) the value was 37.7 µM (≈ 16 µg/mL).
In turn, `O=C1CC(C2c3ccccc3-c3ccccc32)C(=O)N1c1cc(Cl)cc(Cl)c1` (stereo not given) returned an MIC of 19.6 µM (≈ 8 µg/mL).
Still for that read-out and setting: under `O=C(CC(C(=O)O)C1c2ccccc2-c2ccccc21)NNC(=O)c1ccncc1` (stereo not given) stands 10 µM (≈ 4.01 µg/mL); under `O=C1CC(C2c3ccccc3-c3ccccc32)C(=O)N1C(=O)c1ccc2[nH]ccc2c1` (stereo not given), 39.4 µM (≈ 16 µg/mL).
Molecule `O=C1CC(C2c3ccccc3-c3ccccc32)C(=O)N1` (stereo not given) gave an MIC of 30.4 µM (≈ 8 µg/mL).
The same measure, in the same setting: under `O=C1CC(C2c3ccccc3-c3ccccc32)C(=O)N1CCc1c[nH]c2ccccc12` (stereo not given) stands above 39.4 µM.
Still for that read-out and setting: under `O=C(CC(C(=O)O)C1c2ccccc2-c2ccccc21)Nc1cc(Cl)cc(Cl)c1` (stereo not given) stands 4.7 µM (≈ 2 µg/mL); under `O=C1CC(C2c3ccccc3-c3ccccc32)C(=O)N1Cc1ccccc1` (single isomer, unassigned), 45.3 µM (≈ 16 µg/mL); under `COc1cc(N2C(=O)CC(C3c4ccccc4-c4ccccc43)C2=O)cc(OC)c1OC` (stereo not given), 37.3 µM (≈ 16 µg/mL).
Same read-out and setting: for `O=C1CC(C2c3ccccc3-c3ccccc32)C(=O)N1c1ccc(F)cc1` (stereo not given) the value was above 44.8 µM; for `O=C1CC(C2c3ccccc3-c3ccccc32)C(=O)N1C(=O)c1ccccc1` (racemic), 5.4 µM (≈ 1.98 µg/mL); for `O=C(Cc1ccccc1)N1C(=O)CC(C2c3ccccc3-c3ccccc32)C1=O` (stereo not given), 41.9 µM (≈ 16 µg/mL).
Molecule `O=C(CN1C(=O)CC(C2c3ccccc3-c3ccccc32)C1=O)c1ccccc1` (stereo not given) gave an MIC above 41.9 µM.
Same read-out and setting: under `O=C(O)CC(C(=O)O)C1c2ccccc2-c2ccccc21` (stereo not given) stands 28.3 µM (≈ 7.99 µg/mL); under `COc1cc(CN2C(=O)CC(C3c4ccccc4-c4ccccc43)C2=O)cc(OC)c1` (stereo not given), above 38.7 µM.
The same measure, in the same setting: under `CCCCCCCCCN1C(=O)CC(C2c3ccccc3-c3ccccc32)C1=O` (stereo not given) stands 41.1 µM (≈ 16 µg/mL).
On the same count and under the same terms, under `CCCCCCCCC(=O)N1C(=O)CC(C2c3ccccc3-c3ccccc32)C1=O` (stereo not given) stands 39.7 µM (≈ 16 µg/mL).

Values taken from ChEMBL document CHEMBL3085705, “Design, chemical synthesis of 3-(9H-fluoren-9-yl)pyrrolidine-2,5-dione derivatives and biological activity against enoyl-ACP reductase (InhA) and Mycobacterium tuberculosis” (2013).
